From ChEMBL document CHEMBL1132860 (Bioorg Med Chem Lett, 2000) come the findings set out here.

Test [1] addresses T1, Alpha-2A adrenergic receptor (Homo sapiens, UniProt P08913).
T1 sequence (P08913 whole entry): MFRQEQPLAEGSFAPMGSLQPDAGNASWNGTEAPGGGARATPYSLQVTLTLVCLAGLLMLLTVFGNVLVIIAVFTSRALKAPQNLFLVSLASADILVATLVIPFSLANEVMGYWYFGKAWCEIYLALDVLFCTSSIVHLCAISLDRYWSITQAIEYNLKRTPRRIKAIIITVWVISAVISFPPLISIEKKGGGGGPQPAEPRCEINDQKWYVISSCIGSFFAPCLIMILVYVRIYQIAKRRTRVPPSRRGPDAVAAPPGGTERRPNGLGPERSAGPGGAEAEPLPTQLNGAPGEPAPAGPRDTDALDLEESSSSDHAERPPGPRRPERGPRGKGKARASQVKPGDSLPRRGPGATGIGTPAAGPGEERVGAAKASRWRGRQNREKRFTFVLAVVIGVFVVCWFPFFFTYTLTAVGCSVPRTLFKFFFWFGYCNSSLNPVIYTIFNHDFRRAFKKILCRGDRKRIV
Description: Binding affinity at human Alpha-2A adrenergic receptor in CHO cells by [3H]rauwolscine (1 nM) displacement. The class given is cell-based. In a few lines:
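Membranes from CHO cells stably expressing the human receptor, with 1 nM [3H]rauwolscine as radioligand. Nonspecific binding was defined with 1 μM oxymethazoline. Compounds were tested over 10^-5 to 10^-11. Inhibition curves were fitted as sigmoids by non-linear regression using polynomials, and pIC50 (−log IC50) was read from the curves.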

The target of test [2] is T2, Alpha-2B adrenergic receptor (Homo sapiens, UniProt P18089).
T2 sequence (P18089 whole entry): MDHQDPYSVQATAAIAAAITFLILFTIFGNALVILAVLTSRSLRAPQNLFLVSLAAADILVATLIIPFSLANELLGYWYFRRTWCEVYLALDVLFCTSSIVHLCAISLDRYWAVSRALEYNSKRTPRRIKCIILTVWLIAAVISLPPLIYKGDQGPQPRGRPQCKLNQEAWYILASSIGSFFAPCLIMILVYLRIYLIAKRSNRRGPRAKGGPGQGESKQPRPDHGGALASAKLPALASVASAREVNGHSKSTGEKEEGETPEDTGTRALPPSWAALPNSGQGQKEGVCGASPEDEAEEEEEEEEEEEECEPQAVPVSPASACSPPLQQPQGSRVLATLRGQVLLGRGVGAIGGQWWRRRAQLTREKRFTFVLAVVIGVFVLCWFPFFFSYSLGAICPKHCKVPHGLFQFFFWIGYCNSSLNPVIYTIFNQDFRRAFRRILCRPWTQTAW
Put plainly: Binding affinity at human Alpha-2B adrenergic receptor in CHO cells by [3H]rauwolscine (1 nM) displacement. The class given is cell-based.

Test [3] has as its target T3, Alpha-1A adrenergic receptor (Homo sapiens, UniProt P35348).
T3 sequence (P35348 whole entry): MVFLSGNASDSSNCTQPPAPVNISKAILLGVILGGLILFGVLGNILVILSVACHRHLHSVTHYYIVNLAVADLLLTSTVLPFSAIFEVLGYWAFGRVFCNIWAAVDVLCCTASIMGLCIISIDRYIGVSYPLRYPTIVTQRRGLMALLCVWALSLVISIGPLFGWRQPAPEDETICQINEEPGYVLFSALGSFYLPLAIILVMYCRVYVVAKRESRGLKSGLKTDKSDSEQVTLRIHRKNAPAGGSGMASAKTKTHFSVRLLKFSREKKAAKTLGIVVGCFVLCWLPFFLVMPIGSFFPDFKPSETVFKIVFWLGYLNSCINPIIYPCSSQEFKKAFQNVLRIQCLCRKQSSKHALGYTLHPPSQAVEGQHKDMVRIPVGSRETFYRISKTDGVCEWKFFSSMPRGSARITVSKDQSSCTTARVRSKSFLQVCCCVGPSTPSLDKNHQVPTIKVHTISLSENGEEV
Put plainly: Binding affinity at human Alpha-1A adrenergic receptor in CHO cells uby [3H]prazosin (0.25 nM) displacement. The class given is cell-based.

Test [4] has as its target T4, Alpha-2C adrenergic receptor (Homo sapiens, UniProt P18825).
T4 sequence (P18825 whole entry): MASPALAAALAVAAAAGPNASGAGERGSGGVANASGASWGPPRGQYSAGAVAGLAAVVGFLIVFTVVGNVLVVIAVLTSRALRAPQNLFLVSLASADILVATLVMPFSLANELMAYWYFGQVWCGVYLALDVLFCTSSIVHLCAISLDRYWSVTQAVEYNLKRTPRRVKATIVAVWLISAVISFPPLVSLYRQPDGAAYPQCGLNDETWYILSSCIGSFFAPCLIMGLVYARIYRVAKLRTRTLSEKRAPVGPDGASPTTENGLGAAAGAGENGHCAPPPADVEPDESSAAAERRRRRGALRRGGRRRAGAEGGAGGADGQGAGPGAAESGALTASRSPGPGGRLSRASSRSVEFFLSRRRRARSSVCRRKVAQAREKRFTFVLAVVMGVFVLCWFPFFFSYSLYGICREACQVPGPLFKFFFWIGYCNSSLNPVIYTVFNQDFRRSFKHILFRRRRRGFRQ
Description: biochemical. The class given is cell-based, CHO.

The subject of test [5] is Rattus norvegicus. Description: Inhibition of Xylazine (15 mg/kg i.v.) induced loss of righting reflex in rats following i.v. administration. The arrangement: unit not given here. In kind it is functional.
Test [6] has as its system Rattus norvegicus. Description: Inhibition of clonidine (0.04 mg/kg) induced anti diarrhoeal effects in rats following s.c. administration. In kind it is functional. The arrangement: unit not given here.

Broadly, the IC50 is the concentration that gives 50% inhibition. For the molecule `COc1cc2nc(C)c(CCN3CCc4oc5ccccc5c4C3)c(=O)n2cc1OC`, the IC50 in test [1] was 3.55 nM; in test [2] it was 195 nM; in test [3], 5250 nM; in test [4] it was 57.5 nM. Besides, the figures for the Activity in test [5] and in test [6] were over 10 and over 0.63, respectively.

Take `Cc1nc2c(Cl)cc(C(F)(F)F)cn2c(=O)c1CCN1CCc2oc3ccccc3c2C1`: the IC50 is 1.17 nM in test [1], 1.95 nM in test [2] and 5890 nM in test [3].

Consider `Cc1cc(C)n2c(=O)c(CCN3CCc4oc5ccccc5c4C3)c(C)nc2c1`, for which the IC50 in test [1] is 0.339 nM; in test [2], 2.63 nM; in test [3] it was 240 nM; in test [4], 0.851 nM. Also, the Activity in test [5] was over 10; in test [6] it was over 2.5.

Take `Cc1ccc2nc(C)c(CCN3CCc4oc5ccccc5c4C3)c(=O)n2c1`: the half-maximal inhibitory concentration (IC50) is 0.347 nM in test [1], 1.55 nM in test [2], 288 nM in test [3] and 1.29 nM in test [4]. For the same molecule, the Activity in test [5] stood at 0.16; in test [6] it was 0.63.

`O=c1c(CCN2CCc3oc4ccccc4c3C2)c(Cc2ccccc2)nc2ccccn12`: the IC50 is 2.19 nM in test [1], 4.17 nM in test [2], 204 nM in test [3] and 2.69 nM in test [4]. For the same molecule, the Activity in test [5] is over 10; in test [6] it was over 2.5.

Regarding `COc1cccn2c(=O)c(CCN3CCc4oc5ccccc5c4C3)c(C)nc12`, the IC50 was 0.295 nM in test [1], 2.04 nM in test [2], 115 nM in test [3] and 0.708 nM in test [4]. The Activity in test [5] and in test [6] was 0.63 throughout.

With `Cc1nc2ccc(I)cn2c(=O)c1CCN1CCc2oc3ccccc3c2C1`, the IC50 in test [1] is 0.24 nM; in test [2], 2.09 nM; in test [3], 479 nM; in test [4], 0.617 nM. Besides, the figures for the Activity in test [5] and in test [6] were 10 and over 2.5, respectively.

Consider `Cc1nc2c(O)cccn2c(=O)c1CCN1CCc2oc3ccccc3c2C1`, for which the half-inhibitory concentration (IC50) in test [1] is 0.692 nM; in test [2] it was 1.74 nM; in test [3] it was 245 nM; in test [4], 1.62 nM. Besides, the Activity is listed as 5 in test [5] and 2.5 in test [6].

Turning to `Cc1nc2cccc(C)n2c(=O)c1CCN1CCc2oc3ccccc3c2C1`, the IC50 in test [1] is 0.288 nM; in test [2], 1.48 nM; in test [3], 398 nM; in test [4] it was 1.07 nM. For the same molecule, the Activity is given as 0.63 in test [5] and 2.5 in test [6].

With `Cc1nc2c(Cl)cc(Cl)cn2c(=O)c1CCN1CCc2oc3ccccc3c2C1`, the figures for the IC50 in test [1] and in test [3] were 0.589 nM and 2570 nM, respectively. The results for the Activity in test [5] and in test [6] were over 10 and over 2.5, respectively.

As to `Cc1nc2ccccn2c(=O)c1CCN1CCc2oc3c(Cl)cccc3c2C1`, the IC50 is 0.891 nM in test [1], 4.37 nM in test [2], 282 nM in test [3] and 2.24 nM in test [4]. Moreover, the Activity amounted to 2.5 in test [5] and 0.63 in test [6].

As to `Cc1nc2ccccn2c(=O)c1CCN1CCc2sc3ccccc3c2C1`, the IC50 in test [1] was 1.74 nM; in test [2], 11.5 nM; in test [3], 214 nM; in test [4], 14.1 nM. Besides, the Activity in test [5] was determined as 2.5; in test [6] it was 10.

Turning to `Cc1nc2ccc(Br)cn2c(=O)c1CCN1CCc2oc3ccccc3c2C1`, the IC50 in test [1] was 0.355 nM; in test [2], 1.35 nM; in test [3], 891 nM; in test [4], 0.692 nM. For the same molecule, the Activity turned out to be 0.16 in test [5] and 2.5 in test [6].

`Cc1nc2ccccn2c(=O)c1CCN1CCc2oc3ccc(Cl)cc3c2C1`: the half-maximal inhibitory concentration (IC50) in test [1] is 3.89 nM; in test [2], 79.4 nM; in test [4] it was 27.5 nM. The results for the Activity in test [5] and in test [6] were 10 and over 2.5, respectively.

On to `Cc1nc2ccccn2c(=O)c1CCCN1CCc2oc3ccccc3c2C1`, for which the IC50 in test [1] is 10.2 nM; in test [2], 10.7 nM; in test [3], 813 nM; in test [4], 6.61 nM. Moreover, the figures for the Activity in test [5] and in test [6] were over 10 and over 2.5, respectively.

Take `Cc1ccn2c(=O)c(CCN3CCc4oc5ccccc5c4C3)c(C)nc2c1`: the IC50 in test [1] was 0.447 nM; in test [2], 2.57 nM; in test [3] it was 112 nM; in test [4] it was 1.2 nM. In addition, the Activity in test [5] was found to be 0.63; in test [6] it was 2.5.

Regarding `Cc1nc2c(C)cccn2c(=O)c1CCN1CCc2oc3ccccc3c2C1`, the IC50 in test [1] was 0.603 nM; in test [2] it was 2.14 nM; in test [3] it was 692 nM; in test [4] it was 1.32 nM. In addition, the Activity was 10 in test [5] and 2.5 in test [6].

With `Cc1nc2ccc(Cl)cn2c(=O)c1CCN1CCc2oc3ccccc3c2C1`, the IC50 in test [1] was 0.214 nM; in test [2] it was 0.955 nM; in test [3], 724 nM; in test [4] it was 0.724 nM. Further, the figures for the Activity in test [5] and in test [6] were 0.04 and 0.63, respectively.

Regarding `c1ccc2c(c1)OCC(C1=NCCN1)O2` (stereo not drawn) [IDAZOXAN], the Activity in test [5] and in test [6] was 0.63 in each case.

As for `Cc1nc2ccccn2c(=O)c1CCN1CCc2oc3ccccc3c2C1` [LUSAPERIDONE], the IC50 in test [1] is 0.55 nM; in test [2], 2.57 nM; in test [3], 347 nM; in test [4] it was 1.7 nM. Besides, the Activity came out at 0.04 in test [5] and 0.31 in test [6].

On to `CN1CCN2c3ncccc3Cc3ccccc3C2C1` (stereo not drawn) [MIRTAZAPINE], for which half-maximal inhibition in test [4] (IC50) was put at 200 nM. For the same molecule, the Activity in test [5] is given as 2.5; in test [6], over 10.
